Test results from ChEMBL document CHEMBL1671676, “In vitro activity of nemonoxacin, a novel nonfluorinated quinolone, against 2,440 clinical isolates” (2009).
In brackets after ≈: the same amount, converted by molar mass.

How the values were obtained:
Format in all cases: functional
Staphylococcus aureus [1] = test: Antibacterial activity against methicillin-susceptible Staphylococcus aureus assessed as percent cumulative susceptible isolates at minimum inhibitory concentration of 4 ug/ml by CLSI broth microdilution method; set-up: scale not given: the % may be the effect or the level left
Streptococcus pneumoniae [2] = test: Antibacterial activity against penicillin-resistant Streptococcus pneumoniae assessed as percent cumulative susceptible isolates at minimum inhibitory concentration of 0.5 ug/ml by CLSI broth microdilution method; set-up: scale not given: the % may be the effect or the level left
Streptococcus pneumoniae [3] = test: Antibacterial activity against penicillin-resistant Streptococcus pneumoniae assessed as percent cumulative susceptible isolates at minimum inhibitory concentration of […] by CLSI broth microdilution method; set-up: scale not given: the % may be the effect or the level left
Streptococcus pneumoniae [4] = test: Antibacterial activity against Streptococcus pneumoniae assessed as percent cumulative susceptible isolates at minimum inhibitory concentration of […] by CLSI broth microdilution method; set-up: scale not given: the % may be the effect or the level left
Proteus mirabilis [5] = test: Antibacterial activity against Proteus mirabilis assessed as percent cumulative susceptible isolates at minimum inhibitory concentration of 32 ug/ml by CLSI broth microdilution method; set-up: scale not given: the % may be the effect or the level left
Staphylococcus aureus [6] = test: Antibacterial activity against methicillin-resistant Staphylococcus aureus by CLSI M7-A7 broth microdilution method
Klebsiella pneumoniae = test: Antibacterial activity against Klebsiella pneumoniae assessed as percent cumulative susceptible isolates at minimum inhibitory concentration of […] by CLSI broth microdilution method; set-up: scale not given: the % may be the effect or the level left
Streptococcus pneumoniae [7] = test: Antibacterial activity against Streptococcus pneumoniae assessed as percent cumulative susceptible isolates at minimum inhibitory concentration of 0.5 ug/ml by CLSI broth microdilution method; set-up: scale not given: the % may be the effect or the level left
Staphylococcus aureus [8] = test: Antibacterial activity against methicillin-susceptible Staphylococcus aureus assessed as percent cumulative susceptible isolates at minimum inhibitory concentration of 0.06 ug/ml by CLSI broth microdilution method; set-up: scale not given: the % may be the effect or the level left
Staphylococcus aureus [9] = test: Antibacterial activity against methicillin-susceptible Staphylococcus aureus assessed as percent cumulative susceptible isolates at minimum inhibitory concentration of 8 ug/ml by CLSI broth microdilution method; set-up: scale not given: the % may be the effect or the level left
Staphylococcus aureus [10] = test: Antibacterial activity against methicillin-susceptible Staphylococcus aureus assessed as percent cumulative susceptible isolates at minimum inhibitory concentration of 32 ug/ml by CLSI broth microdilution method; set-up: scale not given: the % may be the effect or the level left
Method in brief: (§1)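 Clinical isolates tested by CLSI broth microdilution using 96-well panels of doubling drug dilutions in cation-adjusted Mueller-Hinton broth with 5% lysed horse blood. MIC was read from these panels. Panel quality control used CLSI ATCC strains, including S. pneumoniae 49619, S. aureus 29213, E. faecalis 29212 and E. coli 25922. Cumulative percentages of isolates were tabulated at each MIC.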

Pseudomonas aeruginosa [11] = test: Antibacterial activity against Pseudomonas aeruginosa assessed as percent cumulative susceptible isolates at minimum inhibitory concentration of […] by CLSI broth microdilution method; set-up: scale not given: the % may be the effect or the level left
Escherichia coli [12] = test: Antibacterial activity against Escherichia coli assessed as percent cumulative susceptible isolates at minimum inhibitory concentration of 0.06 ug/ml by CLSI broth microdilution method; set-up: scale not given: the % may be the effect or the level left
Escherichia coli [13] = test: Antibacterial activity against Escherichia coli assessed as percent cumulative susceptible isolates at minimum inhibitory concentration of 4 ug/ml by CLSI broth microdilution method; set-up: scale not given: the % may be the effect or the level left
Staphylococcus aureus [14] = test: Antibacterial activity against hospital-associated methicillin-resistant Staphylococcus aureus assessed as percent cumulative susceptible isolates at minimum inhibitory concentration of 8 ug/ml by CLSI broth microdilution method; set-up: scale not given: the % may be the effect or the level left
Staphylococcus aureus [15] = test: Antibacterial activity against Staphylococcus aureus by CLSI M7-A7 broth microdilution method
[16] = tested on: Stenotrophomonas maltophilia; test: Antibacterial activity against Stenotrophomonas maltophilia assessed as percent cumulative susceptible isolates at minimum inhibitory concentration of 8 ug/ml by CLSI broth microdilution method; set-up: scale not given: the % may be the effect or the level left
Enterobacter cloacae [17] = test: Antibacterial activity against Enterobacter cloacae assessed as percent cumulative susceptible isolates at minimum inhibitory concentration of […] by CLSI broth microdilution method; set-up: scale not given: the % may be the effect or the level left
Enterococcus faecium [18] = test: Antibacterial activity against Enterococcus faecium assessed as percent cumulative susceptible isolates at minimum inhibitory concentration of 4 ug/ml by CLSI broth microdilution method; set-up: scale not given: the % may be the effect or the level left
Enterobacter cloacae [19] = test: Antibacterial activity against Enterobacter cloacae assessed as percent cumulative susceptible isolates at minimum inhibitory concentration of 0.06 ug/ml by CLSI broth microdilution method; set-up: scale not given: the % may be the effect or the level left
Klebsiella oxytoca = test: Antibacterial activity against Klebsiella oxytoca assessed as percent cumulative susceptible isolates at minimum inhibitory concentration of 0.06 ug/ml by CLSI broth microdilution method; set-up: scale not given: the % may be the effect or the level left
Pseudomonas aeruginosa [20] = test: Antibacterial activity against Pseudomonas aeruginosa assessed as percent cumulative susceptible isolates at minimum inhibitory concentration of 32 ug/ml by CLSI broth microdilution method; set-up: scale not given: the % may be the effect or the level left
Staphylococcus aureus [21] = test: Antibacterial activity against methicillin-susceptible Staphylococcus aureus assessed as percent cumulative susceptible isolates at minimum inhibitory concentration of 1 ug/ml by CLSI broth microdilution method; set-up: scale not given: the % may be the effect or the level left
Enterococcus faecium [22] = test: Antibacterial activity against Enterococcus faecium assessed as percent cumulative susceptible isolates at minimum inhibitory concentration of 32 ug/ml by CLSI broth microdilution method; set-up: scale not given: the % may be the effect or the level left
Escherichia coli [23] = test: Antibacterial activity against Escherichia coli assessed as percent cumulative susceptible isolates at minimum inhibitory concentration of 32 ug/ml by CLSI broth microdilution method; set-up: scale not given: the % may be the effect or the level left
Acinetobacter baumannii = test: Antibacterial activity against Acinetobacter baumannii assessed as percent cumulative susceptible isolates at minimum inhibitory concentration of 1 ug/ml by CLSI broth microdilution method; set-up: scale not given: the % may be the effect or the level left
Staphylococcus aureus [24] = test: Antibacterial activity against non-levofloxacin susceptible Staphylococcus aureus assessed as percent cumulative susceptible isolates at minimum inhibitory concentration of 32 ug/ml by CLSI broth microdilution method; set-up: scale not given: the % may be the effect or the level left
Proteus mirabilis [25] = test: Antibacterial activity against Proteus mirabilis assessed as percent cumulative susceptible isolates at minimum inhibitory concentration of 64 ug/ml by CLSI broth microdilution method; set-up: scale not given: the % may be the effect or the level left
Enterococcus faecium [26] = test: Antibacterial activity against Enterococcus faecium assessed as percent cumulative susceptible isolates at minimum inhibitory concentration of 64 ug/ml by CLSI broth microdilution method; set-up: scale not given: the % may be the effect or the level left
Streptococcus pneumoniae [27] = test: Antibacterial activity against Streptococcus pneumoniae assessed as percent cumulative susceptible isolates at minimum inhibitory concentration of 0.03 ug/ml by CLSI broth microdilution method; set-up: scale not given: the % may be the effect or the level left
Escherichia coli [28] = test: Antibacterial activity against Escherichia coli assessed as percent cumulative susceptible isolates at minimum inhibitory concentration of >=[…] by CLSI broth microdilution method; set-up: scale not given: the % may be the effect or the level left
Proteus mirabilis [29] = test: Antibacterial activity against Proteus mirabilis assessed as percent cumulative susceptible isolates at minimum inhibitory concentration of 0.5 ug/ml by CLSI broth microdilution method; set-up: scale not given: the % may be the effect or the level left
Enterococcus faecium [30] = test: Antibacterial activity against Enterococcus faecium assessed as percent cumulative susceptible isolates at minimum inhibitory concentration of 0.06 ug/ml by CLSI broth microdilution method; set-up: scale not given: the % may be the effect or the level left
Staphylococcus aureus [31] = test: Antibacterial activity against hospital-associated methicillin-resistant Staphylococcus aureus assessed as percent cumulative susceptible isolates at minimum inhibitory concentration of 0.5 ug/ml by CLSI broth microdilution method; set-up: scale not given: the % may be the effect or the level left
Staphylococcus aureus [32] = test: Antibacterial activity against community-associated methicillin-resistant Staphylococcus aureus by CLSI M7-A7 broth microdilution method; method in brief: as §1
[33] = tested on: Staphylococcus epidermidis; test: Antibacterial activity against methicillin-susceptible Staphylococcus epidermidis assessed as percent cumulative susceptible isolates at minimum inhibitory concentration of […] by CLSI broth microdilution method; set-up: scale not given: the % may be the effect or the level left
Enterococcus faecalis = test: Antibacterial activity against Enterococcus faecalis by CLSI M7-A7 broth microdilution method

| SMILES | Activity (Staphylococcus aureus [1]) | Activity (Streptococcus pneumoniae [3]) | Activity (Streptococcus pneumoniae [4]) | Activity (Proteus mirabilis [5]) | MIC50 (Staphylococcus aureus [6]) | Activity (Klebsiella pneumoniae) | Activity (Staphylococcus aureus [8]) | Activity (Staphylococcus aureus [9]) | Activity (Staphylococcus aureus [10]) | Activity (Pseudomonas aeruginosa [11]) | Activity (Escherichia coli [12]) | Activity (Escherichia coli [13]) | Activity (Staphylococcus aureus [14]) | MIC (Staphylococcus aureus [15]) | MIC90 (Staphylococcus aureus [15]) | Activity (Enterobacter cloacae [17]) | Activity (Enterococcus faecium [18]) | Activity (Enterobacter cloacae [19]) | Activity (Klebsiella oxytoca) | Activity (Pseudomonas aeruginosa [20]) | other results |
| --- | --- | --- | --- | --- | --- | --- | --- | --- | --- | --- | --- | --- | --- | --- | --- | --- | --- | --- | --- | --- | --- |
| C[C@H]1COc2c(N3CCN(C)CC3)c(F)cc3c(=O)c(C(=O)O)cn1c23.C[C@H]1COc2c(N3CCN(C)CC3)c(F)cc3c(=O)c(C(=O)O)cn1c23.O [LEVOFLOXACIN] | 92% | 3.1% | 10.2% | 100% | ≥ 32 mg/L | 78.4% | 0.5% | 93.6% | 100% | 10.2% | 66.4% | 75.6% | 4% | ≥ 2 mg/L | 16 mg/L | 90.3% | 28.9% | 87.5% | 93.8% | 100% | Activity (Streptococcus pneumoniae [2]): 53.1%; Activity (Streptococcus pneumoniae [7]): 69.3%; Activity [16]: 92.3%; Activity (Staphylococcus aureus [21]): 91.4%; Activity (Enterococcus faecium [22]): 100%; Activity (Escherichia coli [23]): 100%; Activity (Acinetobacter baumannii): 93.3% |
| COc1c(N2C[C@@H](C)C[C@H](N)C2)ccc2c(=O)c(C(=O)O)cn(C3CC3)c12 [NEMONOXACIN] | 98.9% | 84.4% | 100% | 93.9% | 4 mg/L (≈ 10.8 µM) | 68.3% | 88.8% | 99.2% | 100% | 4.4% | 22.7% | 75.8% | 68.7% | < 2 mg/L | 0.06 mg/L (≈ 0.162 µM) | 83.3% | 42.1% | 8.3% | 6.3% | 91.2% | Activity (Staphylococcus aureus [24]): 98%; Activity (Proteus mirabilis [25]): 97%; Activity (Enterococcus faecium [26]): 84.2%; Activity (Streptococcus pneumoniae [27]): 99.1%; Activity (Escherichia coli [28]): 100%; Activity (Proteus mirabilis [29]): 54.5%; Activity (Enterococcus faecium [30]): 7.9%; Activity (Staphylococcus aureus [31]): 5.1%; MIC50 (Staphylococcus aureus [32]): 0.25 mg/L (≈ 0.673 µM); MIC90 (Staphylococcus aureus [32]): 0.5 mg/L (≈ 1.35 µM); Activity (Staphylococcus aureus [21]): 94.9%; Activity (Enterococcus faecium [22]): 79%; Activity (Escherichia coli [23]): 93.2%; Activity (Acinetobacter baumannii): 93.3%; Activity [33]: 37.2%; MIC90 (Enterococcus faecalis): 1 mg/L (≈ 2.69 µM) |
